Assay results as given in paper PMC3831659 (European journal of medicinal chemistry, 2013).

Assays:
[1] = tested on: Vero cells; assay: Cytotoxicity for Vero cells; type: cell-based
[2] = tested on: Toxoplasma gondii (tachyzoites); assay: T. gondii tachyzoites growth assay; type: cell-based; conditions: tachyzoites expressing red fluorescent protein in hTERT cells
Method in brief: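 hTERT host cells grown in high-glucose DMEM with 1% fetal bovine serum, 2 mM glutamine and 1 mM pyruvate at 37 °C in humid 5% CO2. They were inoculated with 4 × 10⁴ RFP-expressing tachyzoites/well in the same medium. Plates were incubated at 37 °C and read daily through covered lids, bottom fluorescence ex 544/em 590 nm. EC50 was fitted as I = Imax·C/(EC50 + C), with Imax = 100%.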

[3] = tested on: T. cruzi (amastigotes); conditions: clinically more relevant form of T. cruzi; cited from earlier work
[4] = tested on: epimastigotes (EP strain); conditions: ergosterol and its 24-ethyl analogue; cited from earlier work
[5] = tested on: Trypanosoma cruzi; conditions: protection not as efficient as ketoconazole (positive control); cited from earlier work

Compound	Cytotoxicity on Vero cells ED50 ([1]; Alamar Blue assay) [µM]	Toxoplasma gondii (tachyzoites) ED50 [2]	also measured
O=[N+]([O-])c1cccc(Oc2ccc(OCCOC3CCCCO3)cc2)c1 (stereo not drawn) [Compound 10, 4-(3-Nitrophenoxy)phenoxyethyl Tetrahydro-2H-pyran-2-yl Ether]	> 50		
N#CSCCOc1ccc(Oc2cccc([N+](=O)[O-])c2)cc1 [Compound 13, 4-(3-Nitrophenoxy)phenoxyethyl Thiocyanate]	> 50		
COc1ccc(Oc2ccc(OCCSC#N)cc2)cc1 [Compound 21, 4-(4-Methoxyphenoxy)phenoxyethyl Thiocyanate]	> 100		
COc1cccc(Oc2ccc(OCCSC#N)cc2)c1 [Compound 22, 4-(3-Methoxyphenoxy)phenoxyethyl Thiocyanate]	> 50	6.7 ± 3.1 µM	
c1cncc(Oc2ccc(OCCOC3CCCCO3)cc2)c1 (stereo not drawn) [Compound 25, 4-(Pyridin-3-yloxy)phenoxyethyl Tetrahydro-2H-pyran-2-yl Ether]	> 50	vanishing antiparasitic activity	
N#CSCCOc1ccc(Oc2cccnc2)cc1 [Compound 28, 4-(Pyridin-3-yloxy)phenoxyethyl Thiocyanate]	> 50	7.5 ± 0.8 µM	
N#CSCCOc1cccc(Oc2ccccc2)c1 [Compound 36, 3-Phenoxyphenoxyethyl Thiocyanate]	> 50		
COc1ccc(Oc2cccc(OCCSC#N)c2)cc1 [Compound 37, 3-(4-Methoxyphenoxy)phenoxyethyl Thiocyanate]	> 50		
N#CSCCOc1ccc(Oc2ccccc2)cc1 [WC-9, 4-Phenoxyphenoxyethyl thiocyanate]			Cytotoxicity on Vero cells ED50 ([1]; African green monkey): > 50 µM; IC50 against T. cruzi amastigotes [3]: low nanomolar range; depletion of parasite endogenous sterols [4]: almost complete disappearance of the parasite sterols; effect on parasitemia in murine models of Chagas disease [5]: able to impair parasitemia
